Data taken from ChEMBL document CHEMBL5329210, “Novel piperazine-1,2,3-triazole leads for the potential treatment of pancreatic cancer” (RSC Med Chem, 2023).

Key:
MIA PaCa-2 [1] = assay: Inhibition of cell growth of human MIA PaCa-2 cells at 25 uM measured after 72 hrs by CCK8 assay relative to control; format: functional
Method in brief: (§1)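 Single 25 μM exposure, read by CCK-8, n = 3, relative to control. Seeding was 3×10^3/well for MiaPaCa2, 7×10^3/well for BxPC3 (in RPMI-1640/10% FBS) and 1×10^4/well for HPDE (in KSFM with rEGF/BPE). After 24 h attachment, cells were exposed for 72 h. CCK-8 was then incubated for 1 h, and A450 minus A650 was compared with 0.5% DMSO.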

U-87 MG = assay: Inhibition of cell growth of human U87 cells at 25 uM measured after 72 hrs by MTT assay relative to control
MCF7 [2] = assay: Inhibition of cell growth of human MCF7 cells at 25 uM measured after 72 hrs by MTT assay relative to control; details: MCF7, 72 h
BE(2)-C [3] = assay: Inhibition of cell growth of human BE2C cells at 25 uM measured after 72 hrs by MTT assay relative to control
[4] = Inhibition of cell growth of human SJG2 cells at 25 uM measured after 72 hrs by MTT assay relative to control; details: SJ-G2, 72 h
HT-29 [5] = assay: Inhibition of cell growth of human HT-29 cells at 25 uM measured after 72 hrs by MTT assay relative to control; details: HT-29, 72 h
A2780 [6] = assay: Inhibition of cell growth of human A2780 cells at 25 uM measured after 72 hrs by MTT assay relative to control; details: A2780, 72 h
A-431 = assay: Inhibition of cell growth of human A-431 cells at 25 uM measured after 72 hrs by MTT assay relative to control; details: A-431, 72 h
DU-145 = assay: Inhibition of cell growth of human DU-145 cells at 25 uM measured after 72 hrs by MTT assay relative to control; details: DU-145, 72 h
[7] = Inhibition of cell growth of human MCF-10A cells at 25 uM measured after 72 hrs by MTT assay relative to control
NCI-H460 = assay: Inhibition of cell growth of human NCI-H460 cells at 25 uM measured after 72 hrs by MTT assay relative to control; details: NCI-H460, 72 h
HT-29 [8] = assay: Inhibition of cell growth of human HT-29 cells at 25 uM measured after 72 hrs by MTT assay relative to control; format: functional
Method in brief: (§2)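 MTT read-out. Cancer lines were grown in DMEM with 10% FBS, glutamine and antibiotics. MCF10A was grown in DMEM:F12 with 5% horse serum, EGF, hydrocortisone, cholera toxin and insulin. Cells were plated in duplicate at 2500–4000/well, and drug was added 24 h later. After 72 h, absorbance was read at 540 nm. Single-point lines used 25 μM. GI50 is 50% growth inhibition versus untreated control. n = 3.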

MCF7 [9] = assay: Inhibition of cell growth of human MCF7 cells at 25 uM measured after 72 hrs by MTT assay relative to control; format: functional; method in brief: as §2
A2780 [10] = assay: Inhibition of cell growth of human A2780 cells at 25 uM measured after 72 hrs by MTT assay relative to control; format: functional; method in brief: as §2
BE(2)-C [11] = assay: Inhibition of cell growth of human BE2C cells at 25 uM measured after 72 hrs by MTT assay relative to control; format: functional; method in brief: as §2
MIA PaCa-2 [12] = assay: Inhibition of cell growth of human MIA PaCa-2 cells at 25 uM measured after 72 hrs by MTT assay relative to control; format: functional; method in brief: as §2
BXPC-3 [13] = assay: Inhibition of cell growth of human BXPC-3 cells at 25 uM measured after 72 hrs by MTT assay relative to control; format: functional; method in brief: as §2
ASPC1 = assay: Inhibition of cell growth of human ASPC1 cells at 25 uM measured after 72 hrs by MTT assay relative to control; format: functional; method in brief: as §2
Capan-2 = assay: Inhibition of cell growth of human Capan-2 cells at 25 uM measured after 72 hrs by MTT assay relative to control; format: functional; method in brief: as §2
PANC-1 = assay: Inhibition of cell growth of human PANC-1 cells at 25 uM measured after 72 hrs by MTT assay relative to control; format: functional; method in brief: as §2
HPAC = assay: Inhibition of cell growth of human HPAC cells at 25 uM measured after 72 hrs by MTT assay relative to control; format: functional; method in brief: as §2
[14] = Inhibition of cell growth of human MCF-10A cells at 25 uM measured after 72 hrs by MTT assay relative to control; format: toxicity, cell-based; method in brief: as §2
BXPC-3 [15] = assay: Inhibition of cell growth of human BXPC-3 cells at 25 uM measured after 72 hrs by CCK8 assay relative to control; format: functional; method in brief: as §1
[16] = Inhibition of cell growth of human HPDE cells at 25 uM measured after 72 hrs by CCK8 assay relative to control; format: toxicity, cell-based; method in brief: as §1

SMILES	inhibition at 25 µM (MIA PaCa-2 [1])	inhibition at 25 µM (U-87 MG)	inhibition at 25 µM (MCF7 [2])	inhibition at 25 µM (BE(2)-C [3])	inhibition at 25 µM [4]	inhibition at 25 µM (HT-29 [5])	inhibition at 25 µM (A2780 [6])	inhibition at 25 µM (A-431)	inhibition at 25 µM (DU-145)	inhibition at 72 h, 25 µM [7]	inhibition at 25 µM (NCI-H460)	inhibition at 25 µM (HT-29 [8])	inhibition at 25 µM (MCF7 [9])	inhibition at 25 µM (A2780 [10])	inhibition at 25 µM (BE(2)-C [11])	inhibition at 25 µM (MIA PaCa-2 [12])	inhibition at 25 µM (BXPC-3 [13])	inhibition at 25 µM (ASPC1)	inhibition at 25 µM (Capan-2)	inhibition at 25 µM (PANC-1)	further results
CC(=O)Nc1ccc(S(=O)(=O)N2CCN(CCCn3cc(-c4ccc(F)cc4)nn3)CC2)cc1	35%	16%	27%	38%	67%	22%	50%	28%	35%	41%	18%	–	–	–	–	–	–	–	–	–	–
CCc1ccc(-c2cn(CCCN3CCN(S(=O)(=O)c4cccc(C(F)(F)F)c4)CC3)nn2)cc1	–	–	–	–	–	–	–	–	–	–	–	65%	86%	86%	61%	50%	39%	60%	58%	59%	inhibition at 25 µM (HPAC): 41%; inhibition at 72 h, 25 µM [14]: 77%
Cc1ccc(-c2cn(CCCN3CCN(S(=O)(=O)c4ccccc4C(F)(F)F)CC3)nn2)cc1	–	–	–	–	–	–	–	–	–	–	–	86%	79%	75%	35%	38%	11%	57%	42%	48%	inhibition at 25 µM (HPAC): 41%; inhibition at 72 h, 25 µM [14]: 61%
Cc1ccc(-c2cn(CCCN3CCN(S(=O)(=O)c4cccc(C(F)(F)F)c4)CC3)nn2)cc1	–	–	–	–	–	–	–	–	–	–	–	63%	86%	83%	60%	48%	32%	60%	54%	57%	inhibition at 25 µM (HPAC): 40%; inhibition at 72 h, 25 µM [14]: 79%
CC(=O)Nc1ccc(S(=O)(=O)N2CCN(CCCn3cc(-c4ccc(C(F)(F)F)cc4)nn3)CC2)cc1	43%	16%	42%	41%	42%	59%	67%	31%	52%	73%	30%	–	–	–	–	–	–	–	–	–	–
CC(=O)Nc1ccc(S(=O)(=O)N2CCN(CCCn3cc(-c4ccc(Br)cc4)nn3)CC2)cc1	34%	4%	28%	39%	48%	58%	46%	16%	54%	58%	19%	–	–	–	–	–	–	–	–	–	–
O=S(=O)(c1cccc(C(F)(F)F)c1)N1CCN(CCCn2cc(-c3ccc(Br)cc3)nn2)CC1	–	–	–	–	–	–	–	–	–	–	–	46%	56%	72%	40%	35%	22%	53%	39%	41%	inhibition at 25 µM (HPAC): < 10%; inhibition at 72 h, 25 µM [14]: 74%
O=S(=O)(c1ccccc1C(F)(F)F)N1CCN(CCCn2cc(-c3ccc(C(F)(F)F)cc3)nn2)CC1	–	–	–	–	–	–	–	–	–	–	–	69%	75%	80%	62%	45%	19%	50%	42%	54%	inhibition at 25 µM (HPAC): 29%; inhibition at 72 h, 25 µM [14]: 64%
COc1cccc(-c2cn(CCCN3CCN(S(=O)(=O)c4ccc(C(C)=O)cc4)CC3)nn2)c1	< 10%	–	–	–	–	–	–	–	–	–	–	–	–	–	–	–	–	–	–	–	inhibition at 25 µM (BXPC-3 [15]): 22.8%; inhibition at 72 h, 25 µM [16]: 30.1%
CC(=O)Nc1ccc(S(=O)(=O)N2CCN(CCCn3cc(-c4ccccc4)nn3)CC2)cc1	30%	10%	24%	32%	59%	31%	47%	31%	34%	44%	23%	–	–	–	–	–	–	–	–	–	–
CC(=O)Nc1ccc(S(=O)(=O)N2CCN(CCCn3cc(-c4cccc(Cl)c4)nn3)CC2)cc1	32%	1%	31%	27%	33%	42%	49%	2%	24%	43%	18%	–	–	–	–	–	–	–	–	–	–
CC(=O)Nc1ccc(S(=O)(=O)N2CCN(CCCn3cc(-c4ccc(C)cc4)nn3)CC2)cc1	38%	22%	42%	36%	72%	46%	57%	40%	61%	67%	34%	–	–	–	–	–	–	–	–	–	–
CCc1ccc(-c2cn(CCCN3CCN(S(=O)(=O)c4ccccc4C(F)(F)F)CC3)nn2)cc1	–	–	–	–	–	–	–	–	–	–	–	79%	82%	75%	52%	39%	16%	59%	25%	48%	inhibition at 25 µM (HPAC): 67%; inhibition at 72 h, 25 µM [14]: 63%
COc1cccc(-c2cn(CCCN3CCN(S(=O)(=O)c4ccc(Cl)cc4)CC3)nn2)c1	< 10%	–	–	–	–	–	–	–	–	–	–	–	–	–	–	–	–	–	–	–	inhibition at 25 µM (BXPC-3 [15]): 22.9%; inhibition at 72 h, 25 µM [16]: 54.3%
CC(=O)Nc1ccc(S(=O)(=O)N2CCN(CCCn3cc(-c4ccc([N+](=O)[O-])cc4)nn3)CC2)cc1	40%	27%	47%	42%	37%	50%	72%	33%	48%	69%	40%	–	–	–	–	–	–	–	–	–	–
CCc1ccc(-c2cn(CCCN3CCN(S(=O)(=O)c4ccc(NC(C)=O)cc4)CC3)nn2)cc1	38%	< 0%	30%	36%	29%	64%	59%	16%	42%	67%	32%	–	–	–	–	–	–	–	–	–	–
COc1cccc(-c2cn(CCCN3CCN(S(=O)(=O)c4ccc(F)cc4)CC3)nn2)c1	< 10%	–	–	–	–	–	–	–	–	–	–	–	–	–	–	–	–	–	–	–	inhibition at 25 µM (BXPC-3 [15]): 15.1%; inhibition at 72 h, 25 µM [16]: 40.8%
COc1cccc(-c2cn(CCCN3CCN(S(=O)(=O)c4ccc(C(C)C)cc4)CC3)nn2)c1	11.4%	–	–	–	–	–	–	–	–	–	–	–	–	–	–	–	–	–	–	–	inhibition at 25 µM (BXPC-3 [15]): < 10%; inhibition at 72 h, 25 µM [16]: 48.8%
COc1cccc(-c2cn(CCCN3CCN(S(=O)(=O)c4ccc(C(C)(C)C)cc4)CC3)nn2)c1	< 10%	–	–	–	–	–	–	–	–	–	–	–	–	–	–	–	–	–	–	–	inhibition at 25 µM (BXPC-3 [15]): < 10%; inhibition at 72 h, 25 µM [16]: 38.2%
